In one series the test system is WI-38 VA13. The series can be described thus: Cytotoxicity against human VA13 cells after 48 hrs by WST8 assay. The following applies: WI-38 VA13, 48 h. It counts as functional, cell-based. Put shortly:
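VA-13 cells grown in RITC 80-7 with 10% FBS; ca. 5000 cells/well preincubated 24 h at 37 °C, 5% CO2, then compounds in DMSO added for 48 h. WST-8 added, formazan read at 450 nm; IC50 taken as 50% growth inhibition from viability-versus-concentration plot.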
In general terms: Tetrazolium dyes change colour on reduction, which living cells bring about.

The target in series [1] is T1, P-glycoprotein (ABCB1) (Homo sapiens, UniProt P08183). The series can be described thus: Inhibition of P-glycoprotein-mediated multidrug resistance in adriamycin-resistant human A2780 cells assessed as calcein accumulation at 2.5 ug/ml after 15 mins relative to verapamil. Particulars: probe calcein. It counts as cell-based.
T1 sequence (P08183 whole entry): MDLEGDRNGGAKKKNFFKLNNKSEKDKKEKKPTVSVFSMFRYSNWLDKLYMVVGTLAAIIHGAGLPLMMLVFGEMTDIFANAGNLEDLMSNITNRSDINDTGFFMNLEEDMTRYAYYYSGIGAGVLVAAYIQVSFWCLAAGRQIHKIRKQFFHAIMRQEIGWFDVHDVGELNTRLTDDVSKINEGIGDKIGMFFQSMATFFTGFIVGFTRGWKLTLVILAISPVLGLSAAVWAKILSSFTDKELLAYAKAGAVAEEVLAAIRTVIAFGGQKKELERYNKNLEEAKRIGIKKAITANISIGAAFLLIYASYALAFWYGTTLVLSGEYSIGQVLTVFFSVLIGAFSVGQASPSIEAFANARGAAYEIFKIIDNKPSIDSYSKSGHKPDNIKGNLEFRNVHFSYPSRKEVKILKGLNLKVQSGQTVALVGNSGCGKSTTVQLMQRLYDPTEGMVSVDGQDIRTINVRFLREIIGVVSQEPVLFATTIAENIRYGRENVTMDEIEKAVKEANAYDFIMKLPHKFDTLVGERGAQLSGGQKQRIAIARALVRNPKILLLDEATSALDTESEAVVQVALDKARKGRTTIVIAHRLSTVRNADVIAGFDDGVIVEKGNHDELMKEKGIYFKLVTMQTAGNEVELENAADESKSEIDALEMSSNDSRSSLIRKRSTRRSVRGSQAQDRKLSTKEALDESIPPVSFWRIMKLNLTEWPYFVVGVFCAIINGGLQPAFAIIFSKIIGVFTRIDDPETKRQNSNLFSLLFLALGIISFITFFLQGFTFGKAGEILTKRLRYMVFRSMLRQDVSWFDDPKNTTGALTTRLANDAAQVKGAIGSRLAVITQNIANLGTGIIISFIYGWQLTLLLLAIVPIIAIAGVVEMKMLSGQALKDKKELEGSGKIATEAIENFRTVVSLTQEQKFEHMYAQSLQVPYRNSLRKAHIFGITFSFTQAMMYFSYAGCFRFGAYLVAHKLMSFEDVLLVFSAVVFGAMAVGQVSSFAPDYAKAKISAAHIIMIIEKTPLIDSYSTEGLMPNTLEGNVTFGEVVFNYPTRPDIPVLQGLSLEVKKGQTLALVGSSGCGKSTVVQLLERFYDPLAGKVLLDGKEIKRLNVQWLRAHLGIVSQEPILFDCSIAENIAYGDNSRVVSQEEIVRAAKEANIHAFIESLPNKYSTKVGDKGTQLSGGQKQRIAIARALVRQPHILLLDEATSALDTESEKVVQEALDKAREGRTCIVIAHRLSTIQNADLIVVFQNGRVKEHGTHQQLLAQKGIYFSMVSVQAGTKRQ
Series [2] addresses T1, P-glycoprotein (ABCB1). Description: Inhibition of P-glycoprotein-mediated multidrug resistance in adriamycin-resistant human A2780 cells assessed as calcein accumulation at 0.25 ug/ml after 15 mins relative to control. It counts as cell-based. Particulars: probe calcein, values are per cent of control.
In series [3] the target is T1, P-glycoprotein (ABCB1). The series can be described thus: Inhibition of P-glycoprotein-mediated multidrug resistance in adriamycin-resistant human A2780 cells assessed as calcein accumulation at 0.25 ug/ml after 15 mins relative to verapamil. Particulars: probe calcein. It counts as cell-based.
The target of series [4] is T1, P-glycoprotein (ABCB1). The series can be described thus: Inhibition of P-glycoprotein-mediated multidrug resistance in adriamycin-resistant human A2780 cells assessed as calcein accumulation at 25 ug/ml after 15 mins relative to verapamil. It counts as cell-based. Particulars: probe calcein.
The target in series [5] is T1, P-glycoprotein (ABCB1). Description: Inhibition of P-glycoprotein-mediated multidrug resistance in adriamycin-resistant human A2780 cells assessed as calcein accumulation at 2.5 ug/ml after 15 mins relative to control. Format: cell-based. Particulars: probe calcein, values are per cent of control.
The test system of series [6] is A549. Description: Cytotoxicity against human A549 cells after 24 hrs by MTT assay. It counts as functional, cell-based. Put shortly: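 A549 cells, 2 × 10^4/well seeded the day before, exposed to test compounds 24 h; MTT 500 µg/mL pulsed for the final 4 h, formazan dissolved in 10% SDS overnight, A595. Viability as (sample − background)/(control − background) × 100.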

The test system of series [7] is A549. The series can be described thus: Antiinflammatory activity against human A549 cells assessed as inhibition of IL-1-alpha-induced ICAM1 expression. It counts as functional, cell-based. In outline: (§1)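 A549 cells, 2 × 10^4/well seeded the day before, preincubated 1 h ± test compounds, then stimulated with IL-1α (1 ng/mL) or TNF-α (10 ng/mL) for 6 h. Fixed in 1% paraformaldehyde, mouse anti-human ICAM-1 then peroxidase anti-mouse IgG; o-phenylenediamine/H2O2 substrate, pH 5.3, 20 min 37 °C, A415. Expression as % of stimulated minus unstimulated absorbance.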

Series [8] relates to A549. The series can be described thus: Antiinflammatory activity against human A549 cells assessed as inhibition of TNF-alpha-induced ICAM1 expression. Format: functional, cell-based. Put shortly:
as §1

Series [9] deals with T1, P-glycoprotein (ABCB1). The series can be described thus: Inhibition of P-glycoprotein-mediated multidrug resistance in adriamycin-resistant human A2780 cells assessed as calcein accumulation at 25 ug/ml after 15 mins relative to control. Format: cell-based. Particulars: probe calcein, values are per cent of control.
The test system of another series is HepG2. Description: Cytotoxicity against human HepG2 cells after 48 hrs by WST8 assay. The following applies: HepG2, 48 h. It counts as functional, cell-based. Put shortly: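 About 5000 cells per well, preincubated 24 h at 37 °C in 5% CO2. Cells kept in D-MEM with 10% FBS and 80 µg/mL kanamycin. Samples were added in DMSO and incubated a further 48 h. WST-8 formazan was read at 450 nm, viability was plotted against concentration, and IC50 was taken as the concentration giving 50% growth inhibition.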

In brackets after ≈: the same amount, converted by molar mass.

Broadly, the IC50 is the midpoint of a concentration-inhibition curve. For orientation: inhibition means the drop in the measured response relative to a control, in per cent. Turning to `COc1cc([C@@H]2O[C@H](c3cc(OC)c4c(c3)OCO4)[C@@H](COC(C)=O)[C@@H]2COC(C)=O)cc(OC)c1O`, the IC50 with WI-38 VA13 stood at 47.4 µg/mL (≈ 91.4 µM); with A549 [7], 84.4 µM; in the series on A549 [8] it was 38.6 µM. Also, on P-glycoprotein (ABCB1) [1], the inhibition at 0.25 h, 2.5 ug/ml was 99%. Besides, at P-glycoprotein (ABCB1) [2], the response, % of control at 0.25 h, 0.25 ug/ml is 88%. For the same molecule, on P-glycoprotein (ABCB1) [3], the inhibition at 0.25 h, 0.25 ug/ml was 100%. Further, the inhibition at 0.25 h, 25 ug/ml on P-glycoprotein (ABCB1) [4] was 78%. The response, % of control at 0.25 h, 2.5 ug/ml at P-glycoprotein (ABCB1) [5] was 95%. In addition, in the series with A549 [6], the Activity result was “Not toxic”. The response, % of control at 0.25 h, 25 ug/ml at P-glycoprotein (ABCB1) [9] was 101%.

In the case of `COc1cc([C@@H]2O[C@H](c3cc(OC)c4c(c3)OCO4)[C@@H](COC(C)=O)[C@@H]2CO)cc(OC)c1OC`, the inhibition at 0.25 h, 2.5 ug/ml on P-glycoprotein (ABCB1) [1] was 110%. For the same molecule, the response, % of control at 0.25 h, 0.25 ug/ml at P-glycoprotein (ABCB1) [2] is 97%. In addition, the inhibition at 0.25 h, 0.25 ug/ml at P-glycoprotein (ABCB1) [3] is 110%. Besides, the inhibition at 0.25 h, 25 ug/ml at P-glycoprotein (ABCB1) [4] is 107%. Moreover, the response, % of control at 0.25 h, 2.5 ug/ml on P-glycoprotein (ABCB1) [5] was 105%. Besides, in the series on A549 [6], the Activity entry was “Not toxic”. Moreover, the IC50 in the series with A549 [7] is 189 µM; in the series on A549 [8], 105 µM. Moreover, the response, % of control at 0.25 h, 25 ug/ml on P-glycoprotein (ABCB1) [9] is 138%.

`O=C1CCCC(=O)C1C(=O)CCc1ccccc1` gave an IC50 in the series with WI-38 VA13 of 40.5 µg/mL (≈ 166 µM).

In the case of `CC(C)[C@@H](C)/C=C/[C@@H](C)[C@H]1CC[C@H]2[C@@]3(O)C=C[C@@]4(O)C[C@@H](O)CC[C@]4(C)[C@H]3CC[C@]12C`, the IC50 in the series with WI-38 VA13 came out at 48.1 µg/mL (≈ 112 µM); in the series with HepG2, 47.9 µg/mL (≈ 111 µM). Besides, at P-glycoprotein (ABCB1) [1], the inhibition at 0.25 h, 2.5 ug/ml is 111%. For the same molecule, at P-glycoprotein (ABCB1) [2], the response, % of control at 0.25 h, 0.25 ug/ml was 97%. On P-glycoprotein (ABCB1) [3], the inhibition at 0.25 h, 0.25 ug/ml is 109%. Further, the inhibition at 0.25 h, 25 ug/ml on P-glycoprotein (ABCB1) [4] was 73%. In addition, the response, % of control at 0.25 h, 2.5 ug/ml on P-glycoprotein (ABCB1) [5] was 106%. Besides, the response, % of control at 0.25 h, 25 ug/ml at P-glycoprotein (ABCB1) [9] is 95%.

On to `COc1cc([C@H]2O[C@@H](c3cc(OC)c4c(c3)OCO4)[C@@H](COC(C)=O)[C@@H]2CO)cc2c1OCO2`, for which the inhibition at 0.25 h, 2.5 ug/ml on P-glycoprotein (ABCB1) [1] is 89%. Also, the response, % of control at 0.25 h, 0.25 ug/ml on P-glycoprotein (ABCB1) [2] is 76%. Moreover, the inhibition at 0.25 h, 0.25 ug/ml at P-glycoprotein (ABCB1) [3] is 86%. Besides, the inhibition at 0.25 h, 25 ug/ml on P-glycoprotein (ABCB1) [4] was 72%. Besides, the response, % of control at 0.25 h, 2.5 ug/ml at P-glycoprotein (ABCB1) [5] was 85%. Also, the response, % of control at 0.25 h, 25 ug/ml at P-glycoprotein (ABCB1) [9] is 94%.

With `COc1ccc(-c2cc(=O)c3c(O)cc(OC)cc3o2)cc1` [APIGENIN DIMETHYLETHER], the IC50 with WI-38 VA13 was found to be 38.9 µg/mL (≈ 130 µM).

Molecule `COc1cc([C@H]2O[C@H](c3cc(OC)c4c(c3)OCO4)[C@@H](COC(C)=O)[C@@H]2CO)cc2c1OCO2` yielded an IC50 in the series with WI-38 VA13 of 36.2 µg/mL (≈ 76.3 µM).

These data come from ChEMBL document CHEMBL1158832, “Bioactive tetrahydrofuran lignans from Peperomia dindygulensis” (J Nat Prod, 2005).
